Compound activity as filed in PubChem BioAssay.
Arbovirus inh: antivirals against arbovirus infection; arbovirus infection cell-based antiviral screen; inhibition, % at 10 µM; 0.37% of 200,000 active; in the data active = inhibition above about 30%
Hck-Nef inh: blocks Nef-activated human Hck kinase; inhibition, % at 20 µM; Recombinant Hck-YEEI plus Nef, Z-Lyte FRET kinase assay; 0.68% of 220,000 active; P08631;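 active = Hck-Nef kinase inhibition above about 50%, limit read from the data; inactive = inhibition below that limit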;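 also: 0% = DMSO with Hck plus Nef and 100% = Hck alone without Nef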
NCF1 inh: blocks human p47phox regulatory protein of NADPH oxidases; P14598; p47phox/p22phox peptide binding, fluorescence polarization, 2 h; inhibition, % at 24.7 µM; 0.53% of 220,000 active; AID 1274;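 active = inhibition above about 30%, limit read from the data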;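 also: 0% = p47phox with labelled peptide and 100% = labelled peptide alone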
Target sequence (P14598 whole entry, looked up): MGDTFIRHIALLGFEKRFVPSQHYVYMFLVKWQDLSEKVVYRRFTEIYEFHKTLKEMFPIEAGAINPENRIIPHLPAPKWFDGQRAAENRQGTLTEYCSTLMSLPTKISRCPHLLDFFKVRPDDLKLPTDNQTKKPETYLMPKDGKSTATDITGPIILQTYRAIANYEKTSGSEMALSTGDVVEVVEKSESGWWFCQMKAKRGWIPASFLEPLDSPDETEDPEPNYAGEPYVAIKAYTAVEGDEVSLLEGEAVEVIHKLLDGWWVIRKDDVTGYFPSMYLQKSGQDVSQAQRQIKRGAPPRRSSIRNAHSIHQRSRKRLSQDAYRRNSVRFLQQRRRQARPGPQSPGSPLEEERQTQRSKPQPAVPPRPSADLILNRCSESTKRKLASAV
RAM network inh: blocks the yeast RAM network | S. cerevisiae dse1pr::URA3 reporter, 5-FOA growth OD615, 2 d; analog-sensitive cbk1-as2 kinase mutant strain | inhibition, % at 50 µM | 1.8% of 190,000 active | AID 868;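 active = inhibition above a set limit, 3 SD over mean compound inhibition, cut at about 8.4% in these data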;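 also: 0% = DMSO-only wells with no growth and 100% = 10 µM 1-NA-PP1 full growth; inhibition rescues growth on 5-FOA so higher OD means more RAM inhibition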
Calb biofilm kill: mixture kills Candida albicans biofilm cells | C. albicans biofilm persisters + clotrimazole, fluorescence viability; primary screen in compound mixtures of four per well | inhibition, % at 7.6 µM | 0.02% of 120,000 active | AID 1242;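 active = inhibition above 30.3% in the primary screen of four-compound pools, then above 30% when the compound was retested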;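 also: compounds exposed to preformed 24 h biofilms for 48 h; 0% = untreated biofilm control and 100% = clotrimazole plus chlorhexidine kill blank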
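Test system: C. albicans CAF4-2 wild-type biofilms; buffer or medium: RPMI/MOPS medium, pH 7.0; schedule: 24 h biofilm formation, then 48 h compound exposure, 37 °C; detection: Alamar Blue fluorescence; measure: percent inhibition of biofilm viability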
WT yeast gro inh: growth inhibition of WT yeast, mitochondrial fusion screen. 2.1% of 190,000 active. mitochondrial fusion phenotypic screen, WT strain. inhibition, % at 10 µM; in the data active = inhibition above about 58%; tested in S. cerevisiae
RAM 5-FOA: RAM network inhibitors in efflux-deficient yeast | shares compounds with RAM network inh | S. cerevisiae efflux-deficient reporter strain, 5-FOA growth OD615, 2 days | max inhibition, % | 1,200 tested, under 10 active | AID 1305; call rule not given here;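 also: plate controls were vehicle for no effect and reference inhibitor for full effect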
* = called active by the depositor; . = no result shown. Shown are actives, neighbours in structure and some others; about 4.6% of the full set was active somewhere.

SMILES	Arbovirus inh	Hck-Nef inh	NCF1 inh	RAM network inh	Calb biofilm kill	WT yeast gro inh	RAM 5-FOA
COc1ccccc1NS(=O)(=O)c1cccc(NC(=O)c2ccc3ccccc3n2)c1	24	0	-40	5	21	30	.
CCOC(=O)c1cc(C#N)c(Oc2cccc(C(F)(F)F)c2)nc1-c1ccccc1	1	-2	-4	13*	.	3	2
COc1cc2nc(SCc3ccc(Cl)cc3Cl)n(Cc3cccs3)c(=N)c2cc1OC	-24	-1	-50	7	.	-29	.
COc1cc2c(C)nc3c(cnn3-c3ccccc3)c2cc1OC	1	16	-11	2	16	-9	.
CC(C)CC(=O)NC(=S)Nc1nc(-c2ccc(Cl)cc2)cs1	3	-2	1	6	12	21	.
FC(F)(F)c1cccc(NC(=S)NC(c2ccccc2)c2ccccc2)c1	1	7	-37	16*	9	11	4
CCC1(c2ccc(Cl)cc2)NC(=S)N(c2ccccc2)N1 (centres undefined)	-29	4	-2	2	16	31	.
COc1cc(CCC(=O)NNC(=O)c2ccc(C)cc2)cc(OC)c1OC	5	-25	-3	1	5	-4	.
Cc1c(NC(=O)c2ccc(C(C)(C)C)cc2)cccc1[N+](=O)[O-]	0	3	-1	2	-11	5	.
CCOc1ccc(-n2c(C)nc(O)c2N=Nc2ccccc2)cc1	-12	0	-18	14*	14	-9	4
Cc1cccc(NC(=O)c2cn(-c3ccccc3)nc2-c2ccccc2)c1	-2	1	-10	2	12	-9	.
CC(=O)c1cc(C(=O)c2ccccc2)sc1Nc1ccccc1	-2	3	-1	12*	16	8	3
Cc1cc(C)n(S(=O)(=O)c2cc(C)c(C)cc2C)n1	-7	1	-13	1	.	2	.
Cc1ccc(-c2cccc(OC(=O)c3ccccc3F)c2)cc1	-18	-2	-13	15*	.	-10	3
O=C(Nc1ccccc1Cl)c1cccc(COc2cc(Cl)ccc2Cl)c1	-24	1	-4	12*	.	-20	5
CC(C)(C)CC(=O)NCc1ccc(F)cc1	4	0	-12	-1	.	-4	.
Cc1ccc(NC2=C(Cl)C(=O)OC2OC(=O)c2ccccc2)c(C)c1 (centres undefined)	7	12	-1	6	13	23	.
O=C(CCC(=O)c1ccc(Oc2ccccc2)cc1)Nc1cccc(Cl)c1Cl	0	2	-18	14*	3	3	3
O=C(NNc1c(Cl)cccc1Cl)C1CCC1	.	13	-4	.	22	.	.
COc1cccc(C(=O)/C=C/c2ccc(N3CCCCC3)c([N+](=O)[O-])c2)c1	14	4	0	19*	8	-9	5
Cc1cc2cc(CN(C(=O)C3CC3)C3CCCC3)c3nnnn3c2cc1C	-5	-8	-2	0	.	2	.
CCC(C)c1ccc(NC(=S)NCc2ccccc2OC)cc1 (centres undefined)	-40	16	3	11*	2	77*	7
Cc1cccc(C)c1OC1(c2ccccc2)OC(=O)c2ccccc21 (centres undefined)	-9	1	-12	12*	.	5	6
Cc1ccc(C(=O)/C=C/c2cn(CC(O)CN3CCOCC3)c3ccccc23)cc1 (centres undefined)	2	11	-25	19*	4	51	2
Cc1nc(NC(=O)/C=C/c2ccco2)sc1C	-14	1	-14	3	16	-1	.
SMILES	Arbovirus inh	Hck-Nef inh	NCF1 inh	RAM network inh	Calb biofilm kill	WT yeast gro inh	RAM 5-FOA
CC1=NOC(=O)/C1=C\c1ccc(-c2cc(Cl)ccc2Cl)o1	-42	3	-5	3	.	54	.
COc1ccc2c(c1)C(=O)/C(=C/C=C/c1ccccc1)CC2	-13	-10	-23	15*	14	37	4
Cc1ccc(/C=C/c2ccc(=O)n(Cc3ccccc3Cl)n2)cc1	-28	-1	7	13*	.	62*	3
COc1cc(/C=C/C(=O)c2ccc(C)cc2)ccc1OCC#N	-47	4	-22	13*	11	-2	4
CN(C)C(=O)CSc1nc(SCC(=O)N(C)C)n(-c2ccccc2)n1	7	2	-10	0	.	17	.
CSc1ccccc1C(=O)C1CCCN(S(=O)(=O)c2c(C)noc2C)C1 (centres undefined)	-2	-3	-5	2	4	-14	.
COc1cc(/C=N/NC(=O)c2cccnc2)ccc1OCC(=O)N1CCOCC1	-2	3	9	2	24	-17	.
O=C(NCc1cccnc1)c1c(O)c2cccc3c2n(c1=O)CCC3	-3	13	0	-1	29	14	.
Cc1oc(-c2cc(Cl)cc(Cl)c2)cc1C(=O)NCCc1ccccc1	-12	2	-7	13*	5	52	3
O=C(Nc1ccc(Br)cc1)c1cccc(S(=O)(=O)Nc2cnc3ccccc3c2)c1	-8	3	-27	15*	9	-23	2
Cc1cc([N+](=O)[O-])c2c(c1C)C1C=CCC1C(c1ccccn1)N2 (centres undefined)	13	19	9	1	22	20	.
COc1cccc(/C=C/C(=O)OCC(=O)NCc2ccc(Cl)cc2)c1	0	-2	9	4	6	1	.
COc1ccc(Cn2nnnc2C(C(C)C)N(Cc2ccco2)Cc2cccs2)cc1 (centres undefined)	-39	1	-11	12*	.	2	4
CSCC[C@H](NC(=O)Nc1cccc(Br)c1)C(=O)O	.	16	-13	.	24	.	.
CCOC(=O)/C(C#N)=C/c1cn(CCOc2ccc(OC)cc2)c2ccccc12	8	2	-43	13*	15	4	4
Cc1ccc(N2C(=O)C(Cl)=C(NCc3ccccc3)C2=O)c(C)c1	-9	0	-12	7	.	22	.
Cc1ccc(N=C(NOCc2ccc(Cl)cc2Cl)c2nonc2N)c(C)c1	-42	1	-7	13*	.	68*	6
C=CCO/N=C(/C)c1c(O)c(CC)c(-c2ccccc2)n(-c2ccccc2)c1=O	8	13	-5	13*	11	18	2
CCOC(=O)C1CCCN(c2nc(C)nc3c2oc2ccccc23)C1 (centres undefined)	-2	1	-5	1	.	23	.
O=C(/C=C/c1ccc(N2CCCCC2)c([N+](=O)[O-])c1)c1ccc(S(=O)(=O)N2CCCC2)cc1	-9	3	-5	12*	21	21	6
CCOC(=O)C1CCN(c2ncnc3cc(OC)c(OC)cc23)CC1	.	19	-4	.	10	.	.
CCCn1c(=O)c(C(=O)Nc2ccccc2C(=O)OC)c(O)c2ccccc21	13	0	45*	14*	.	-19	2
COC(=O)c1c(Oc2nc(OC)cc(OC)n2)cccc1Oc1nc(OC)cc(OC)n1	-2	4	-10	1	4	-5	.
